Data as given in ChEMBL document CHEMBL4177693, “Design, synthesis, and biological evaluation of thieno[2,3-d]pyrimidine derivatives as novel dual c-Met and VEGFR-2 kinase inhibitors” (Bioorg Med Chem, 2017).

Legend:
BaF3 = assay: Antiproliferative activity against mouse BAF3 cells harboring […] at 1 uM after 72 hrs by CCK-8 assay relative to control; format: functional; details: BaF3, 72 h
Method in brief: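 Murine BaF3 cells expressing TPR-Met (c-Met-dependent) were plated in RPMI 1640 with 10% FBS. Serial compound dilutions or 0.1% DMSO were added the following day, and cells were incubated a further 72 h before CCK-8 read-out. IC50 was fitted by nonlinear regression; single-point percent inhibition was tested at 1 μM.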

HUVEC [1] = assay: Antiproliferative activity against human VEGF-stimulated HUVEC cells at 1 uM after 120 hrs by CCK-8 assay relative to control; format: functional
Method in brief: (§1)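 HUVECs were plated in human endothelial serum-free medium. The next day, serial dilutions of compound or 0.1% DMSO vehicle were added, with 60 ng/mL recombinant human VEGF to drive proliferation for 120 h. Viability was read by CCK-8. IC50 came from nonlinear regression; percent inhibition was also scored at a single 1 μM concentration.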

HUVEC [2] = assay: Antiproliferative activity against human VEGF-stimulated HUVEC after 120 hrs by CCK-8 assay; format: functional, cell-based; method in brief: as §1

## COCCNC(=O)c1sc2ncnc(Oc3ccc(NC(=O)C4(C(=O)Nc5ccc(F)cc5)CC4)cc3F)c2c1C
BaF3
  inhibition at 1 µM: 90.9%
HUVEC [1]
  inhibition at 1 µM: 68.9%
HUVEC [2]
  IC50: 139 nM

## Cc1c(C(=O)NCCS(C)(=O)=O)sc2ncnc(Oc3ccc(NC(=O)C4(C(=O)Nc5ccc(F)cc5)CC4)cc3F)c12
BaF3
  inhibition at 1 µM: 96%
HUVEC [1]
  inhibition at 1 µM: 79.5%
HUVEC [2]
  IC50: 86 nM

## Cc1c(C(=O)NCCC(C)C)sc2ncnc(Oc3ccc(NC(=O)C4(C(=O)Nc5ccc(F)cc5)CC4)cc3F)c12
BaF3
  inhibition at 1 µM: 86.6%
HUVEC [1]
  inhibition at 1 µM: 27.5%

## COCCCNC(=O)c1sc2ncnc(Oc3ccc(NC(=O)C4(C(=O)Nc5ccc(F)cc5)CC4)cc3F)c2c1C
BaF3
  inhibition at 1 µM: 88.6%
HUVEC [1]
  inhibition at 1 µM: 33.3%

## Cc1c(C(=O)N2CCSCC2)sc2ncnc(Oc3ccc(NC(=O)C4(C(=O)Nc5ccc(F)cc5)CC4)cc3F)c12
BaF3
  inhibition at 1 µM: 23%
HUVEC [1]
  inhibition at 1 µM: 15.5%

## Cc1c(C(=O)N2CCCCC2)sc2ncnc(Oc3ccc(NC(=O)C4(C(=O)Nc5ccc(F)cc5)CC4)cc3F)c12
BaF3
  inhibition at 1 µM: 20.3%
HUVEC [1]
  inhibition at 1 µM: 10.5%

## Cc1c(C(=O)NCCN2CCCC2)sc2ncnc(Oc3ccc(NC(=O)C4(C(=O)Nc5ccc(F)cc5)CC4)cc3F)c12
BaF3
  inhibition at 1 µM: 88.2%
HUVEC [1]
  inhibition at 1 µM: 29.7%

## Cc1c(C(=O)NCCN2CCOCC2)sc2ncnc(Oc3ccc(NC(=O)C4(C(=O)Nc5ccc(F)cc5)CC4)cc3F)c12
BaF3
  inhibition at 1 µM: 95.4%
HUVEC [1]
  inhibition at 1 µM: 73.6%
HUVEC [2]
  IC50: 89 nM

## CC(=O)N1CCN(C(=O)c2sc3ncnc(Oc4ccc(NC(=O)C5(C(=O)Nc6ccc(F)cc6)CC5)cc4F)c3c2C)CC1
BaF3
  inhibition at 1 µM: 61%
HUVEC [1]
  inhibition at 1 µM: 23.8%

## Cc1c(C(=O)Nc2ccc(F)cc2)sc2ncnc(Oc3ccc(NC(=O)C4(C(=O)Nc5ccc(F)cc5)CC4)cc3F)c12
BaF3
  inhibition at 1 µM: 26.7%
HUVEC [1]
  inhibition at 1 µM: 32.9%

## COC(=O)c1sc2ncnc(Oc3ccc(NC(=O)C4(C(=O)Nc5ccc(F)cc5)CC4)cc3F)c2c1C
BaF3
  inhibition at 1 µM: 18.1%
HUVEC [1]
  inhibition at 1 µM: 4.56%

## Cc1c(C(=O)O)sc2ncnc(Oc3ccc(NC(=O)C4(C(=O)Nc5ccc(F)cc5)CC4)cc3F)c12
BaF3
  inhibition at 1 µM: 2.13%
HUVEC [1]
  inhibition at 1 µM: 8.72%

## Cc1c(C(=O)N2CCCC2)sc2ncnc(Oc3ccc(NC(=O)C4(C(=O)Nc5ccc(F)cc5)CC4)cc3F)c12
BaF3
  inhibition at 1 µM: 31.1%
HUVEC [1]
  inhibition at 1 µM: 15.8%

## Cc1c(C(=O)NC2CC2)sc2ncnc(Oc3ccc(NC(=O)C4(C(=O)Nc5ccc(F)cc5)CC4)cc3F)c12
BaF3
  inhibition at 1 µM: 26.6%
HUVEC [1]
  inhibition at 1 µM: 13.7%

## Cc1c(C(=O)OCc2ccccc2)sc2ncnc(Oc3ccc(NC(=O)C4(C(=O)Nc5ccc(F)cc5)CC4)cc3F)c12
BaF3
  inhibition at 1 µM: 10.5%
HUVEC [1]
  inhibition at 1 µM: 6.17%

## Cc1c(C(=O)N2CCOCC2)sc2ncnc(Oc3ccc(NC(=O)C4(C(=O)Nc5ccc(F)cc5)CC4)cc3F)c12
BaF3
  inhibition at 1 µM: 61.5%
HUVEC [1]
  inhibition at 1 µM: 10.8%

## Cc1c(C(=O)NCC#N)sc2ncnc(Oc3ccc(NC(=O)C4(C(=O)Nc5ccc(F)cc5)CC4)cc3F)c12
BaF3
  inhibition at 1 µM: 92.6%
HUVEC [1]
  inhibition at 1 µM: 66.7%
HUVEC [2]
  IC50: 123 nM

## CCOC(=O)c1sc2ncnc(Oc3ccc(NC(=O)C4(C(=O)Nc5ccc(F)cc5)CC4)cc3F)c2c1C
BaF3
  inhibition at 1 µM: 16.4%
HUVEC [1]
  inhibition at 1 µM: 12.7%

## Cc1c(C(=O)N(C)C)sc2ncnc(Oc3ccc(NC(=O)C4(C(=O)Nc5ccc(F)cc5)CC4)cc3F)c12
BaF3
  inhibition at 1 µM: 60%
HUVEC [1]
  inhibition at 1 µM: 24.4%

## COc1cc2nccc(Oc3ccc(NC(=O)C4(C(=O)Nc5ccc(F)cc5)CC4)cc3)c2cc1OC [CABOZANTINIB]
BaF3
  inhibition at 1 µM: 97.7%
HUVEC [1]
  inhibition at 1 µM: 72.8%

## Cc1c(C(=O)NCCCN2CCOCC2)sc2ncnc(Oc3ccc(NC(=O)C4(C(=O)Nc5ccc(F)cc5)CC4)cc3F)c12
BaF3
  inhibition at 1 µM: 92.8%
HUVEC [1]
  inhibition at 1 µM: 61.3%
HUVEC [2]
  IC50: 153 nM
